# Results: ChEMBL document CHEMBL5705905, “Pharmacological targeting of kinases MST1 and MST2 augments tissue repair and regeneration” (Sci Transl Med, 2016)
# Activity calls are given as the source filed them. The rule behind the calls is not given here.
# Experiments:
# [1] = target: Casein kinase I isoform alpha-like (Homo sapiens) (UniProt Q8N752); test: Inhibition of CSNK1A1L (unknown origin) assessed as remaining activity at 1 uM by Kinome scan method relative to control
# How it was run: (§1)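 Active-site-dependent competition-binding profiling (KINOMEscan) at 1 μM against a 468-kinase panel; compound supplied from a 10 mM DMSO stock. Read-out is ctrl% = (test signal − positive control signal)/(negative control signal − positive control signal) × 100. DMSO is the negative control (100%) and a control compound the positive control (0%). Lower ctrl% means tighter binding.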
# [2] = MRT (0 to infinity) in male Sprague-Dawley rat at 10 mg/kg, po measured for 24 hrs by LC-MS/MS analysis; assay type: ADME, organism-based; conditions: in vivo
# [3] = target: Dual specificity testis-specific protein kinase 1 (Homo sapiens) (UniProt Q15569); test: Inhibition of TESK1 (unknown origin) assessed as remaining activity at 1 uM by Kinome scan method relative to control
# [4] = target: Serine/threonine-protein kinase 32B (Homo sapiens) (UniProt Q9NY57); test: Inhibition of YANK2 (unknown origin) assessed as remaining activity at 1 uM by Kinome scan method relative to control
# [5] = Toxicity in mouse assessed as cancer cell growth at 1 mg/kg, ip administered for 2 months; assay type: organism-based; conditions: in vivo, 1460 h
# How it was run: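 Wild-type mice were given 1 mg/kg i.p. daily for 2 months and examined for cancer growth and serum α-fetoprotein.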
# [6] = target: Tyrosine-protein kinase receptor Tie-1 (Homo sapiens) (UniProt P35590); test: Inhibition of TIE1 (unknown origin) assessed as remaining activity at 1 uM by Kinome scan method relative to control
# Homo sapiens [7] = organism: Homo sapiens; test: Inhibition of recombinant His-tagged full-length MST1 D109A mutant (unknown origin) expressing in Escherichia coli assessed as GST-tagged MOB1 phosphorylation level at 0.01 to 1 uM incubated for 15 min by immunoblot analysis; conditions: dose 0.01-1 µM
# [8] = target: Serine/threonine-protein kinase Nek5 (Homo sapiens) (UniProt Q6P3R8); test: Inhibition of NEK5 (unknown origin) assessed as remaining activity at 1 uM by Kinome scan method relative to control
# [9] = target: cGMP-dependent protein kinase 2 (Homo sapiens) (UniProt Q13237); test: Inhibition of PRKG2 (unknown origin) assessed as remaining activity at 1 uM by Kinome scan method relative to control
# [10] = system: Tyrosine-protein kinase ABL1 (Homo sapiens), P00519 [Q252H]; test: Inhibition of ABL1 Q252H mutant (unknown origin) assessed as remaining activity at 1 uM by Kinome scan method relative to control
# How it was run: (§2)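 Active-site-dependent competition-binding (KINOMEscan) panel of 468 kinases, test compound at 1 μM (from a 10 mM DMSO stock). Read-out is ctrl% = (test signal − positive control signal)/(negative control signal − positive control signal) × 100. DMSO is the negative control (100%) and a control compound is the positive control (0%). Lower ctrl% means tighter binding.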
# [11] = target: Mitogen-activated protein kinase kinase kinase 4 (Homo sapiens) (UniProt Q9Y6R4); test: Inhibition of MAP3K4 (unknown origin) assessed as remaining activity at 1 uM by Kinome scan method relative to control
# Homo sapiens [12] = organism: Homo sapiens; test: Inhibition of ALK C1156V mutant (unknown origin) assessed as remaining activity at 1 uM by Kinome scan method relative to control
# How it was run: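 KINOMEscan active-site-dependent competition-binding panel of 468 kinases, compound at 1 μM from a DMSO stock. Result reported as ctrl% = (test signal − positive control signal)/(negative control signal − positive control signal) × 100. The negative control is DMSO (100%) and the positive control is a control compound (0%). Lower ctrl% means tighter binding.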
# [13] = target: TRAF2 and NCK-interacting protein kinase (Homo sapiens) (UniProt Q9UKE5); test: Inhibition of TNIK (unknown origin) assessed as remaining activity at 1 uM by Kinome scan method relative to control
# [14] = target: Death-associated protein kinase 1 (Homo sapiens) (UniProt P53355); test: Inhibition of DAPK1 (unknown origin) assessed as remaining activity at 1 uM by Kinome scan method relative to control; how it was run: as §1
# [15] = target: G protein-coupled receptor kinase 3 (Homo sapiens) (UniProt P35626); test: Inhibition of GRK3 (unknown origin) assessed as remaining activity at 1 uM by Kinome scan method relative to control
# Mus musculus = test: In vivo inhibition of MST1/2 in wild-type Mst1fl/fl Mst2fl/fl mouse assessed as high number in nuclear YAP-positive cells at 1 mg/kg, ip administrated daily for 7 days by immunohistochemical staining; assay type: functional, organism-based; conditions: Liver, time 7.0 day
# [16] = target: CDK4/Cyclin D3 (Homo sapiens) (UniProt P11802+P30281); test: Inhibition of CDK4/cyclinD3 (unknown origin) assessed as remaining activity at 1 uM by Kinome scan method relative to control; assay type: protein-complex assay; how it was run: as §1
# [17] = system: Serine/threonine-protein kinase B-raf (Homo sapiens), P15056 [V600E]; test: Inhibition of BRAF V600E mutant (unknown origin) assessed as remaining activity at 1 uM by Kinome scan method relative to control; how it was run: as §2
# [18] = Oral bioavailability in male Sprague-Dawley rat at 10 mg/kg measured for 24 hrs by LC-MS/MS analysis; assay type: ADME, organism-based; conditions: in vivo
# [19] = system: Epidermal growth factor receptor (Homo sapiens), P00533 [L861Q]; test: Inhibition of EGFR L861Q mutant (unknown origin) assessed as remaining activity at 1 uM by Kinome scan method relative to control
# [20] = target: Mitogen-activated protein kinase kinase kinase 2 (Homo sapiens) (UniProt Q9Y2U5); test: Inhibition of MAP3K2 (unknown origin) assessed as remaining activity at 1 uM by Kinome scan method relative to control
# [21] = target: Ribosomal protein S6 kinase alpha-2 (Homo sapiens) (UniProt Q15349); test: Inhibition of C-terminal kinase domain RSK3 (unknown origin) assessed as remaining activity at 1 uM by Kinome scan method relative to control; how it was run: as §2
# Sequence of Ribosomal protein S6 kinase alpha-2 (Homo sapiens) (Q15349 whole entry, the tested form may be a part): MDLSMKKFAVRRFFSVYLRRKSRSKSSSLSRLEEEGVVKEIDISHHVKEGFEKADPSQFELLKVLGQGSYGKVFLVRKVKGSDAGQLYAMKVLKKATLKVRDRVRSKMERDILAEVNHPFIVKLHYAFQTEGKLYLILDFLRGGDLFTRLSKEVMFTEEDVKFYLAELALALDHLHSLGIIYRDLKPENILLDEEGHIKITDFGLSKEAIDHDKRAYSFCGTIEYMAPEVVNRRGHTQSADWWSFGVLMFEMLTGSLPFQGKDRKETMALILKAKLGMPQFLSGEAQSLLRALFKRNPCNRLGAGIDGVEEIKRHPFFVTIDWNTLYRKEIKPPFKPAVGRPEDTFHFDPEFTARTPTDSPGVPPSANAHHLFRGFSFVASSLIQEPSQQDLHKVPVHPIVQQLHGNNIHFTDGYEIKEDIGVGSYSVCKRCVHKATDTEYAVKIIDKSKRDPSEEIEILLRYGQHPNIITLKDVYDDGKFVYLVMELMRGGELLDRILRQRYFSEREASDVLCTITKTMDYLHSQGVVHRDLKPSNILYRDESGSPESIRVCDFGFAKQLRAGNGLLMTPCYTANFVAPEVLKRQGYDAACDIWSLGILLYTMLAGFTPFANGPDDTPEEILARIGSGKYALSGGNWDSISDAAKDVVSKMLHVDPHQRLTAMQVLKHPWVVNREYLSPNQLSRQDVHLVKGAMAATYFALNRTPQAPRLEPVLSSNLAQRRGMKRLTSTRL
# Sequence of Casein kinase I isoform alpha-like (Homo sapiens) (Q8N752 whole entry, canonical isoform): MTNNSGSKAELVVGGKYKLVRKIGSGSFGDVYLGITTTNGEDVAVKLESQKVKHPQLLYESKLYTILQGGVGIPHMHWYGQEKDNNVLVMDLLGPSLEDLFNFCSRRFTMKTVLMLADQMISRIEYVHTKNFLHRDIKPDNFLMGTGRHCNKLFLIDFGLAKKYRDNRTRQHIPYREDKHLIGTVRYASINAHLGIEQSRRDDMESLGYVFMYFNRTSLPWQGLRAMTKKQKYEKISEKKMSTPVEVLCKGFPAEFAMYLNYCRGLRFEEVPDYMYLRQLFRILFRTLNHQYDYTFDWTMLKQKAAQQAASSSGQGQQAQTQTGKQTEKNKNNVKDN
# Sequence of Mitogen-activated protein kinase kinase kinase 4 (Homo sapiens) (Q9Y6R4 whole entry): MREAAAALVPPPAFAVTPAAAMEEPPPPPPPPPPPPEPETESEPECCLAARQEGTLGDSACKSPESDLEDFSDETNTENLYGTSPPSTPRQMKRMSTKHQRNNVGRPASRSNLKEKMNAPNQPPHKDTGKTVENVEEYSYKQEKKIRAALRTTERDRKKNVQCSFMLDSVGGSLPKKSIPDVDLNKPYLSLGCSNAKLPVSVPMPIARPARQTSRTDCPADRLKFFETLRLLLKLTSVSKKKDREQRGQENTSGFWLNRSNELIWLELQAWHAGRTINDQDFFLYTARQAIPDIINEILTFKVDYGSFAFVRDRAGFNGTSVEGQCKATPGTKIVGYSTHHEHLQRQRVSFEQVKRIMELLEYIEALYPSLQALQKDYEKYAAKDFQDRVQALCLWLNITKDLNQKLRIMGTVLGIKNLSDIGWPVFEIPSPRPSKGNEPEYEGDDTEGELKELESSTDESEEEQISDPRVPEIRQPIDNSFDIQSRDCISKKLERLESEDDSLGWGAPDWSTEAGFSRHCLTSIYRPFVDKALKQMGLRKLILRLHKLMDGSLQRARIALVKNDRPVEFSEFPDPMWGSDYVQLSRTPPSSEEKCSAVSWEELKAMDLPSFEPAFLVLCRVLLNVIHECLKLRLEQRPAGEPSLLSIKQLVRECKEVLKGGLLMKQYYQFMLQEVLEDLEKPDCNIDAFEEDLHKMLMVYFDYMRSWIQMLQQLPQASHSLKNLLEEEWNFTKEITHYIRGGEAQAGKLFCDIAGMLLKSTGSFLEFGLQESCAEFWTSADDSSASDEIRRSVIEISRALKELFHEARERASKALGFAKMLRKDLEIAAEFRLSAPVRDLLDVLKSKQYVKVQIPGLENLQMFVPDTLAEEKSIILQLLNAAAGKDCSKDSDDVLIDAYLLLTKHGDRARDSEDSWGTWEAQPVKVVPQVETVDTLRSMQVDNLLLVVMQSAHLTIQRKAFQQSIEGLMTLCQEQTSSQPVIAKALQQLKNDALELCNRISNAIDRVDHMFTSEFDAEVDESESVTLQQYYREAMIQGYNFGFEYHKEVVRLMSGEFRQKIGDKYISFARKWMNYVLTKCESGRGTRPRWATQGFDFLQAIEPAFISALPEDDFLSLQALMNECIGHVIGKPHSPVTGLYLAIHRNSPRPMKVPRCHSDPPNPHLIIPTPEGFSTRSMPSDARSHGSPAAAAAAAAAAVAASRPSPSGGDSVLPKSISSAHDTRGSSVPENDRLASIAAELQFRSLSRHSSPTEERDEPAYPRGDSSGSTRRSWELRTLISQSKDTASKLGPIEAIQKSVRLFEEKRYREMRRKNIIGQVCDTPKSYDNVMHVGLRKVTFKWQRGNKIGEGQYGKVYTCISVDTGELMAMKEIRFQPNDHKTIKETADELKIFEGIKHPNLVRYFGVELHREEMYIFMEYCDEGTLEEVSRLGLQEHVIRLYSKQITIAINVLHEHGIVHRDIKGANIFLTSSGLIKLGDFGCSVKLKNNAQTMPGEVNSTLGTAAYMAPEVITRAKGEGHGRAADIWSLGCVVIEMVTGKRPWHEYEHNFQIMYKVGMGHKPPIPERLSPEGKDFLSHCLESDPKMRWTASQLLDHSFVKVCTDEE
# Sequence of Serine/threonine-protein kinase 32B (Homo sapiens) (Q9NY57 whole entry): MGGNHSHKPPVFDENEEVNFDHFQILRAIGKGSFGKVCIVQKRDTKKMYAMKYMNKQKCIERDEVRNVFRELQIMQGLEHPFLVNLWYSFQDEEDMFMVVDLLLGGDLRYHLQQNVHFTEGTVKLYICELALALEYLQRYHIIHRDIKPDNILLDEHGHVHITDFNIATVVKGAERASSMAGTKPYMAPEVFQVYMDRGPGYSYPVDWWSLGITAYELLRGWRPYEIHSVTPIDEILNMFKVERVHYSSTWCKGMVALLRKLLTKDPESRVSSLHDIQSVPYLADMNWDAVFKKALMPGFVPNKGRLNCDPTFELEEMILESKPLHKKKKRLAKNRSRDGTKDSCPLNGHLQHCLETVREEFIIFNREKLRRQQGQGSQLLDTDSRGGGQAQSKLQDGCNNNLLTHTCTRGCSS
# Sequence of Tyrosine-protein kinase receptor Tie-1 (Homo sapiens) (P35590 whole entry): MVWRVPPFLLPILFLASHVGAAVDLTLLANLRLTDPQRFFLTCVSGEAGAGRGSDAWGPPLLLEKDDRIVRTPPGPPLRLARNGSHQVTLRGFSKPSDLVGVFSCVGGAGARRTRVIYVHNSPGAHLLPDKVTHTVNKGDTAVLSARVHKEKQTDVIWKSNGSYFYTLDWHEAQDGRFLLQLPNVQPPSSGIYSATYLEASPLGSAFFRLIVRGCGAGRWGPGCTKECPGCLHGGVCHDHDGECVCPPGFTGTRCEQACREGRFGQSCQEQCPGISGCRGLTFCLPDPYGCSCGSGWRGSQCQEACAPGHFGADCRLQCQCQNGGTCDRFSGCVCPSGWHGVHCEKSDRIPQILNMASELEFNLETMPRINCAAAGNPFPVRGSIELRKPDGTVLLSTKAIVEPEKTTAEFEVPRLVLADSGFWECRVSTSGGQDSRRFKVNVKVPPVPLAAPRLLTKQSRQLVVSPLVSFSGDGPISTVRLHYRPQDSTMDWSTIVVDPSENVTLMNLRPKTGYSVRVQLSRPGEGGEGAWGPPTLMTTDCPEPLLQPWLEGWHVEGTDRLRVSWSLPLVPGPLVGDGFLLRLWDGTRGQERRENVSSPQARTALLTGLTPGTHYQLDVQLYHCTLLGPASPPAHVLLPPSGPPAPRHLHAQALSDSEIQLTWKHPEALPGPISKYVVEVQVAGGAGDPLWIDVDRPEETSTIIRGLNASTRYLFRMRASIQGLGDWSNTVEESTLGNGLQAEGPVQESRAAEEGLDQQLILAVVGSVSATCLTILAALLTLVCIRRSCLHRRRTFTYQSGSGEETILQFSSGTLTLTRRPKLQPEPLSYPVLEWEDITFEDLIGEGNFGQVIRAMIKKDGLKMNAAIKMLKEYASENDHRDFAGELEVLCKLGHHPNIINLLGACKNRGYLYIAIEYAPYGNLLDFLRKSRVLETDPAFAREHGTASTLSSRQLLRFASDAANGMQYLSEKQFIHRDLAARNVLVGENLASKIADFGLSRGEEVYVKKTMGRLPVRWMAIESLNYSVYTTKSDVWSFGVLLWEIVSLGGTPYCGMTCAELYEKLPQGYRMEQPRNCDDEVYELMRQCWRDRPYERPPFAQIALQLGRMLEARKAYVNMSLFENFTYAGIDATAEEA
# Sequence of Serine/threonine-protein kinase Nek5 (Homo sapiens) (Q6P3R8 whole entry): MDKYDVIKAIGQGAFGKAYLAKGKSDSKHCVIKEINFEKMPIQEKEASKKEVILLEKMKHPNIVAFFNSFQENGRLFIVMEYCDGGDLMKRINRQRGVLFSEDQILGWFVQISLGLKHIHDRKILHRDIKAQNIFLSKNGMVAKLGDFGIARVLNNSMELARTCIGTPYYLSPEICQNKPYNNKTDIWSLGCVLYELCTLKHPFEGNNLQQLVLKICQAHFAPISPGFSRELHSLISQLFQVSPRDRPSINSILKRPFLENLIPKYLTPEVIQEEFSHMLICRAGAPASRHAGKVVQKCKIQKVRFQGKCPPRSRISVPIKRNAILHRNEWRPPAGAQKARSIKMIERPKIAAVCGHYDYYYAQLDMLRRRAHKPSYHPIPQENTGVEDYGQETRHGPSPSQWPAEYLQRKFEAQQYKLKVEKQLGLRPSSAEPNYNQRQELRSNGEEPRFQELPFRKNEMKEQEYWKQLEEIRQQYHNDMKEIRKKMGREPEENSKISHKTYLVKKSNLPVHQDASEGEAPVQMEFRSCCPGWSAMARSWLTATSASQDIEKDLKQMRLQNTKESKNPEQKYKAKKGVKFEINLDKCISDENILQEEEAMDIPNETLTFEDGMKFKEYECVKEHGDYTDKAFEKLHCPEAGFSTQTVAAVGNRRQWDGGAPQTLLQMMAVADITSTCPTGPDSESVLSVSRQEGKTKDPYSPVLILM
smiles,measurement,setting,value
CN1C(=O)c2sccc2N(C)c2nc(Nc3ccc(S(N)(=O)=O)cc3)ncc21,Activity,[1],93%
same,MRT inf,[2],7.34 h
same,Activity,[3],80%
same,Activity,[4],100%
same,Activity,[5],Non-Toxic
same,Activity,[6],100%
same,inhibition,Homo sapiens [7],Active
same,Activity,[8],97%
same,Activity,[9],95%
same,Activity,[10],15%
same,Activity,[11],91%
same,Activity,Homo sapiens [12],95%
same,Activity,[13],71%
same,Activity,[14],91%
same,Activity,[15],87%
same,inhibition,Mus musculus,Active
same,Activity,[16],100%
same,Activity,[17],100%
same,bioavailability,[18],39.5%
same,Activity,[19],64%
same,Activity,[20],2.6%
same,Activity,[21],92%
